How the values were obtained:
T47D/neo cells = assay: ERE activation, luciferase reporter in T47D/neo cells; format: cell-based, human; settings: read-out: EC50 ERE-luciferase activation, classical ER-dependent
How it was run: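 T47D:A18/neo stable transfectants were grown in RPMI 1640 with 10% FBS and G418 (500 µg/mL), then held 3 days in phenol red-free, E2-depleted RPMI with G418. 8 × 10^6 cells were electroporated with ERE-tk-Luc (5 µg) plus pCMVβ β-gal (1 µg). The next day, test compound (10^-9–10^-7 mol/L), E2 (10^-9 mol/L) or ethanol vehicle was added for 18 h. Luciferase luminescence was normalized to β-gal.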

[1] = format: in vitro ADME, human; settings: four days
MCF-7 cells = settings: cited from earlier work
ER(+) Ishikawa cells = assay: Induction of alkaline phosphatase in Ishikawa cells; format: cell-based, human

With “Per-6-(estradiol-17-(1H-1,2,3-triazol-4-yl))-6-deoxy-β-cyclodextrin [Compound 7EqCD]” the EC50 (T47D/neo cells) was > 0.1 µM, the “Free EE2 in cell supernatant” value ([1]; 7EqCD 10 nM, Ishikawa cells) was < 50 pM and the “Free estrogen (EE2 or E2) in cell supernatant, result in words” value ([1]; Ishikawa cell culture) was “EE2 was not observed above detection limits”.
In the case of 17-beta estradiol [Compound E2], the “Potency of E2 relative to the E2–dendrimer conjugate” value (MCF-7 cells) is given as 3–4 orders of magnitude.
For `NC[C@H]1O[C@@H]2O[C@H]3[C@H](O)[C@@H](O)[C@@H](O[C@H]4[C@H](O)[C@@H](O)[C@@H](O[C@H]5[C@H](O)[C@@H](O)[C@@H](O[C@H]6[C@H](O)[C@@H](O)[C@@H](O[C@H]7[C@H](O)[C@@H](O)[C@@H](O[C@H]8[C@H](O)[C@@H](O)[C@@H](O[C@H]1[C@H](O)[C@H]2O)O[C@@H]8CN)O[C@@H]7CN)O[C@@H]6CN)O[C@@H]5CN)O[C@@H]4CN)O[C@@H]3CN` [ACD, Per-6-amino-6-deoxy-β-cyclodextrin], the “Estrogenic activity, result in words” value (ER(+) Ishikawa cells) was “inactive”.
With `[N-]=[N+]=NC[C@H]1O[C@@H]2O[C@H]3[C@H](O)[C@@H](O)[C@@H](O[C@H]4[C@H](O)[C@@H](O)[C@@H](O[C@H]5[C@H](O)[C@@H](O)[C@@H](O[C@H]6[C@H](O)[C@@H](O)[C@@H](O[C@H]7[C@H](O)[C@@H](O)[C@@H](O[C@H]8[C@H](O)[C@@H](O)[C@@H](O[C@H]1[C@H](O)[C@H]2O)O[C@@H]8CN=[N+]=[N-])O[C@@H]7CN=[N+]=[N-])O[C@@H]6CN=[N+]=[N-])O[C@@H]5C/N=[NH+]\[NH-])O[C@@H]4CN=[N+]=[N-])O[C@@H]3CN=[N+]=[N-]` [Compound 2, Per-6-azido-6-deoxy-β-cyclodextrin] the “Estrogenic activity, result in words” value (ER(+) Ishikawa cells) was “inactive”.

From publication PMC2906776 (Bioorganic & medicinal chemistry, 2009)
